Results taken from ChEMBL document CHEMBL4334471, “Discovery of 1,8-disubstituted-[1,2,3]triazolo[4,5-c]quinoline derivatives as a new class of Hippo signaling pathway inhibitors” (Bioorg Med Chem Lett, 2019).
The source made the active and inactive calls. The calls are words filed in the database; no cut-off is given here.

How the values were obtained:
[1] = target: Transcriptional coactivator YAP1 (Homo sapiens) (UniProt P46937); test: Induction of YAP nuclear translocation in human A549 cells at 10 uM incubated for 8 hrs by immunofluorescence based confocal microscopy; assay type: cell-based
How it was run: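 A549-CTGF reporter cells were treated for 8 h at 10 µM, with 0.1% DMSO as vehicle control. Cells were then fixed, permeabilized and probed with anti-YAP antibody. DAPI stained the nuclei, and YAP localization was imaged by immunofluorescence.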

[2] = system: Tyrosine-protein kinase ABL1 (Homo sapiens), P00519 [M351T]; test: Inhibition of human ABL1 M351T mutant (27 to end residues) assessed as residual activity at 10 uM using EAIYAAPFAKKK as substrate incubated for 40 mins in presence of [gamma-33ATP] by scintillation counting based radiometry assay relative to control
[3] = target: Activated CDC42 kinase 1 (Homo sapiens) (UniProt Q07912); test: Inhibition of human ACK1 (1 to 389 residues) assessed as residual activity at 10 uM using EFPIYDFLPAKKK as substrate incubated for 40 mins in presence of [gamma-33ATP] by scintillation counting based radiometry assay relative to control
[4] = target: Calcium/calmodulin-dependent protein kinase type 1D (Homo sapiens) (UniProt Q8IU85); test: Inhibition of recombinant full length human CaMK1delta assessed as residual activity at 10 uM using […] incubated for 40 mins in presence of [gamma-33ATP] by scintillation counting based radiometry assay relative to control
[5] = target: Ephrin type-A receptor 1 (Homo sapiens) (UniProt P21709); test: Inhibition of recombinant human EphA1 (568 to end residues) assessed as residual activity at 10 uM using KKKSPGEYVNIEF as substrate at 40 mins in presence of [gamma-33ATP] by scintillation counting based radiometry assay relative to control
Ephrin type-A receptor 1 (Homo sapiens), sequence (P21709 whole entry): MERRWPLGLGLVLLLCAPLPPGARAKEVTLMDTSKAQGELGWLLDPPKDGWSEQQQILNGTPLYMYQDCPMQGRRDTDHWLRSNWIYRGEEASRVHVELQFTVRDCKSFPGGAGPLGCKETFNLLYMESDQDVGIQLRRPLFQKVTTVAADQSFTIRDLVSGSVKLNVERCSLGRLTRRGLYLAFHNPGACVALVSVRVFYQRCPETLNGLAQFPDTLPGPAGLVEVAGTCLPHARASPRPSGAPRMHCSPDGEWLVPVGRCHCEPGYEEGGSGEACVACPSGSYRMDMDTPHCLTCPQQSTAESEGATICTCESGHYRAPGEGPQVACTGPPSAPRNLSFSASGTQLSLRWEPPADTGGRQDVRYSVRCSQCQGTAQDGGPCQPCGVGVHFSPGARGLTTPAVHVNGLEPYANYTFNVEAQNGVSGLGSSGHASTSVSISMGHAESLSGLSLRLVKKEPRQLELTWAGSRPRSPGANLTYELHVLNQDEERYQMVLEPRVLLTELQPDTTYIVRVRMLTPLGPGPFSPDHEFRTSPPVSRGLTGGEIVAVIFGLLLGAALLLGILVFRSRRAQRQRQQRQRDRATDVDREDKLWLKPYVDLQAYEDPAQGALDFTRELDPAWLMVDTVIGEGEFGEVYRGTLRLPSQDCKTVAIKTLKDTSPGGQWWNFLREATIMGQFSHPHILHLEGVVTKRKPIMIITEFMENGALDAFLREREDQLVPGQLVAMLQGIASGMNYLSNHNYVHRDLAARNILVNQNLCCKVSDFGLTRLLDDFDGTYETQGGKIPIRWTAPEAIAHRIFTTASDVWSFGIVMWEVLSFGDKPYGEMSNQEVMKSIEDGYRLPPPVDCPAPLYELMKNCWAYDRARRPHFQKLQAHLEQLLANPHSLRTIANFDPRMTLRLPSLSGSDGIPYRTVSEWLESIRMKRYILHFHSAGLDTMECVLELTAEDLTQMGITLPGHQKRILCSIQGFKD

[6] = target: Tyrosine-protein kinase Fes/Fps (Homo sapiens) (UniProt P07332); test: Inhibition of recombinant human FES (2 to end residues) assessed as residual activity at 10 uM using poly(Glu, Tyr) 4:1 as substrate at 40 mins in presence of [gamma-33ATP] by scintillation counting based radiometry assay relative to control
[7] = system: Macrophage colony-stimulating factor 1 receptor (Homo sapiens), P07333 [Y969C]; test: Inhibition of recombinant human FMS Y969C mutant (538 to end residues) assessed as residual activity at 10 uM using EEEEYEEEEEEYYIIEEEEEEYEEEEEEYYEEEEEEKKKK as substrate at 40 mins in presence of [gamma-33ATP] by scintillation counting based radiometry assay relative to control
[8] = target: Insulin receptor (Homo sapiens) (UniProt P06213); test: Inhibition of human IR (1005 to 1310 residues) assessed as residual activity at 10 uM using KKSRGDYMTMQIG as substrate after 40 mins by [gamma-33ATP] radiometric assay relative to control
[9] = target: Tyrosine-protein kinase ITK/TSK (Homo sapiens) (UniProt Q08881); test: Inhibition of human Itk (352 to 617 residues) assessed as residual activity at 10 uM using myelin basic protein as substrate after 40 mins by [gamma-33ATP] radiometric assay relative to control
[10] = target: Tyrosine-protein kinase Lyn (Mus musculus) (UniProt P25911); test: Inhibition of recombinant full length mouse Lyn assessed as residual activity at 10 uM using poly(Glu, Tyr) 4:1 as substrate after 40 mins in presence of [gamma-33ATP] by scintillation counting based radiometry assay relative to control
Tyrosine-protein kinase Lyn (Mus musculus), sequence (P25911 whole entry): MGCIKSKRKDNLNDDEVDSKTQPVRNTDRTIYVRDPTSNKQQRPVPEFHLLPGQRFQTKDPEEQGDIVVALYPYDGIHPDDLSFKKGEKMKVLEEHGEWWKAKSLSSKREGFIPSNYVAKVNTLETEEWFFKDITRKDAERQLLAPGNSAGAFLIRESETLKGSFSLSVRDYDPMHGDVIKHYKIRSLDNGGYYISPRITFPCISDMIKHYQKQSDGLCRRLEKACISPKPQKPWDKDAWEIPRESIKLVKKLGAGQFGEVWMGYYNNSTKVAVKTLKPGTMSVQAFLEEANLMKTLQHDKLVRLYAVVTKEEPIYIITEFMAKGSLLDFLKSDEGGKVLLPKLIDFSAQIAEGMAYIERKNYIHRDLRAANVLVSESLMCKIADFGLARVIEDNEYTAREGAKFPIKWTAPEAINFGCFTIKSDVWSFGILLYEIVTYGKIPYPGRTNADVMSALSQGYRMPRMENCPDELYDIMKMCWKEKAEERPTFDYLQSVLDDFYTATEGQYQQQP

[11] = target: Dual specificity mitogen-activated protein kinase kinase 2 (Homo sapiens) (UniProt P36507); test: Inhibition of recombinant human MEK2 assessed as residual activity at 10 uM using MBP as substrate incubated for 40 mins in presence of [gamma-33ATP by scintillation counting based radiometry assay relative to control
Dual specificity mitogen-activated protein kinase kinase 2 (Homo sapiens), sequence (P36507 whole entry, the tested form may be a part): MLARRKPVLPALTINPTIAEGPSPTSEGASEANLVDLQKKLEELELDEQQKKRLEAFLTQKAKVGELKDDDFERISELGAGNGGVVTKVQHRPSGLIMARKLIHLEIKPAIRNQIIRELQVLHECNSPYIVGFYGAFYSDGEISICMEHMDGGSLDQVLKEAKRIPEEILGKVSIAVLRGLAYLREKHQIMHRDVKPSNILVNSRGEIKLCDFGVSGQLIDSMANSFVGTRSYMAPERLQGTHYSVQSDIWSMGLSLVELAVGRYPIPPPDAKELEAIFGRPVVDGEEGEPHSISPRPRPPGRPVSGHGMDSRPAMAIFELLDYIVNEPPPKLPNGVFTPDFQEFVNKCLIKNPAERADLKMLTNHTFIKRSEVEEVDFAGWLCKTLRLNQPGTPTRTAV

[12] = target: Serine/threonine-protein kinase MRCK beta (Homo sapiens) (UniProt Q9Y5S2); test: Inhibition of recombinant human MRCKbeta (1 to 473 residues) assessed as residual activity at 10 uM using KKRNRTLTV as substrate incubated for 40 mins in presence of [gamma-33ATP by scintillation counting based radiometry assay relative to control
Serine/threonine-protein kinase MRCK beta (Homo sapiens), sequence (Q9Y5S2 whole entry, the tested form may be a part): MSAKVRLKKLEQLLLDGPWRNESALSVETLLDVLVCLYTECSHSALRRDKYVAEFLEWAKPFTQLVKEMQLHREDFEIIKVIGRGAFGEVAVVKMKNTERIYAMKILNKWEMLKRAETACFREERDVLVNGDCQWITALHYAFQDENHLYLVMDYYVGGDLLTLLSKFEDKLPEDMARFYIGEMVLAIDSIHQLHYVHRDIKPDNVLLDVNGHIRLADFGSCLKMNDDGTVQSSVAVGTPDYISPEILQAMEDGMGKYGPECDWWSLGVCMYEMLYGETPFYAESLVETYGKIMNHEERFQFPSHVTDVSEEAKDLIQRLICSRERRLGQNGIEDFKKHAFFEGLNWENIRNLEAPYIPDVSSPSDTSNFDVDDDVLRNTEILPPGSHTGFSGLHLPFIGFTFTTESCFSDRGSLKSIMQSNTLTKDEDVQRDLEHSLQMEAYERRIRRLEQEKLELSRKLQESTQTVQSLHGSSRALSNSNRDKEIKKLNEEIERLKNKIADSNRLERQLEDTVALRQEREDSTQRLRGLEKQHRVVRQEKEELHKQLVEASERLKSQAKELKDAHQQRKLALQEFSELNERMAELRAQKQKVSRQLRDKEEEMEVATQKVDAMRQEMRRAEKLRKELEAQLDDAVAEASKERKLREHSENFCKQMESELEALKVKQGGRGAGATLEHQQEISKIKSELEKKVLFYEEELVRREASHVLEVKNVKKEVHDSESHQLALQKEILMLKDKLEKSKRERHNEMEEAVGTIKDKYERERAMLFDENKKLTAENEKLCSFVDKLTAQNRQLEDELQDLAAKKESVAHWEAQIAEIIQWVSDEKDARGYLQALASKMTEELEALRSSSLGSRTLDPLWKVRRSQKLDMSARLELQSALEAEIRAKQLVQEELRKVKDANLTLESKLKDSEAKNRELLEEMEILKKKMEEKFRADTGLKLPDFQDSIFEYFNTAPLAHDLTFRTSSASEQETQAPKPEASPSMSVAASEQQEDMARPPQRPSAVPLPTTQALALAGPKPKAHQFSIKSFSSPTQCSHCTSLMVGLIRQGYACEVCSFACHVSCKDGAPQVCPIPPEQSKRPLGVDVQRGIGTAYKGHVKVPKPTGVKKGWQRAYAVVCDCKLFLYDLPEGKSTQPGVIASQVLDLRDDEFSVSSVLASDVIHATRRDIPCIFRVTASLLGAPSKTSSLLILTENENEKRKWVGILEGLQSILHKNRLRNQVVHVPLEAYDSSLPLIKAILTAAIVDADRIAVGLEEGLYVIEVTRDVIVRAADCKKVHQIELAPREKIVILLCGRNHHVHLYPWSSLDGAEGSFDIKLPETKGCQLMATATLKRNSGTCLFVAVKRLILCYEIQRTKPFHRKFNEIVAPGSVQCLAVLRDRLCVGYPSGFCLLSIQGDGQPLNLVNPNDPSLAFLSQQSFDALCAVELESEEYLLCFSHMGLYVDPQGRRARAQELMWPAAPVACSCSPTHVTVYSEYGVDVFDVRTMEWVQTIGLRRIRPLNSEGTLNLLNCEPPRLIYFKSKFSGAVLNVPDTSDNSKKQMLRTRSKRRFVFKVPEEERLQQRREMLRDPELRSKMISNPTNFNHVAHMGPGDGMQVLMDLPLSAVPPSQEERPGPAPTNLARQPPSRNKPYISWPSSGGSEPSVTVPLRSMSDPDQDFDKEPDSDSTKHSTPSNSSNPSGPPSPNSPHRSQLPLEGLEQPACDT

[13] = target: Serine/threonine-protein kinase Nek6 (Homo sapiens) (UniProt Q9HC98); test: Inhibition of recombinant human NEK6 (2 to end residues) assessed as residual activity at 10 uM using FLAKSFGSPNRAYKK as substrate measured after 40 mins in presence of [gamma33P]ATP by scintillation counting based radiometry assay relative to control
[14] = target: [Pyruvate dehydrogenase (acetyl-transferring)] kinase isozyme 2, mitochondrial (Homo sapiens) (UniProt Q15119); test: Inhibition of human PDHK2 assessed as residual activity at 10 uM by scintillation counting based radiometry assay relative to control
[15] = target: 3-phosphoinositide-dependent protein kinase 1 (Homo sapiens) (UniProt O15530); test: Inhibition of recombinant human PDK1 (52 to end residues) assessed as residual activity at 10 uM using PDKtide as substrate incubated for 40 mins in presence of [gamma33P]ATP by scintillation counting based radiometry assay relative to control
[16] = target: Serine/threonine-protein kinase pim-3 (Homo sapiens) (UniProt Q86V86); test: Inhibition of recombinant human Pim3 (2 to end residues) assessed as residual activity at 10 uM using RSRHSSYPAG as substrate incubated for 40 mins in presence of [gamma33P]ATP by scintillation counting based radiometry assay relative to control
[17] = target: Protein kinase C iota type (Homo sapiens) (UniProt P41743); test: Inhibition of recombinant full-length human PKCiota assessed as residual activity at 10 uM using ERMRPRKRQGSVRRRV as substrate incubated for 40 mins in presence of [gamma33P]ATP by scintillation counting based radiometry assay relative to control
Homo sapiens [18] = species: Homo sapiens; test: Inhibition of recombinant human Plk4 S34T mutant (1 to 273 residues) assessed as residual activity at 10 uM using casein as substrate incubated for 40 mins in presence of [gamma33P]ATP by scintillation counting based radiometry assay relative to control
[19] = target: Serine/threonine-protein kinase N2 (Homo sapiens) (UniProt Q16513); test: Inhibition of recombinant human PRK2 (501 to end residues) assessed as residual activity at 10 uM using AKRRRLSSLRA as substrate incubated for 40 mins in presence of [gamma33P]ATP by scintillation counting based radiometry assay relative to control
Serine/threonine-protein kinase N2 (Homo sapiens), sequence (Q16513 whole entry, looked up): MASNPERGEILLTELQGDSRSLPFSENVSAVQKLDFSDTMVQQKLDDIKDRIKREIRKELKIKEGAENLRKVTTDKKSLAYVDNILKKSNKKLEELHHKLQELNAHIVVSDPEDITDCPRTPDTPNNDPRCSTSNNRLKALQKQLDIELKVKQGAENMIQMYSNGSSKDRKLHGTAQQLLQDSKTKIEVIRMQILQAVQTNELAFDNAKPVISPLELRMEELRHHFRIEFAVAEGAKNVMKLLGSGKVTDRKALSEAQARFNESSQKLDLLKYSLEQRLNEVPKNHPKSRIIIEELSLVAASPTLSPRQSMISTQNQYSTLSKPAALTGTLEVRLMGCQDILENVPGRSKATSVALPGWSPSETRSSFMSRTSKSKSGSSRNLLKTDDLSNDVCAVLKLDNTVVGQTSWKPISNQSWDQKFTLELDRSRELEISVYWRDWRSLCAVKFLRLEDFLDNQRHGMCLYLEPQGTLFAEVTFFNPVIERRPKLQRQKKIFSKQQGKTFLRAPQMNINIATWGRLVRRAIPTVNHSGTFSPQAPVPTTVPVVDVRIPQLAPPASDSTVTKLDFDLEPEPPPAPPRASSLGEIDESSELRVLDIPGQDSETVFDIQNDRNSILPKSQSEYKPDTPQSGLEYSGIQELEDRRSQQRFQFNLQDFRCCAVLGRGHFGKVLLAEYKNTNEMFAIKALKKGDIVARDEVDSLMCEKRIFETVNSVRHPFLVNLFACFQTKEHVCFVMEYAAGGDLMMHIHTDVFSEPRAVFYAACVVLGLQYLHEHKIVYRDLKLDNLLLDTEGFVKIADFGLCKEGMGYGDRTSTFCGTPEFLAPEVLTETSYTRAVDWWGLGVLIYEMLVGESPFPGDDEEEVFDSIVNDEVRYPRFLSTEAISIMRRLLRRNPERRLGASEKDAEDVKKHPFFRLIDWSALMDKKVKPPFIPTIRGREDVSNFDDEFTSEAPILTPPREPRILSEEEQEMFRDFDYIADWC

[20] = system: Mitogen-activated protein kinase 14 (Homo sapiens), Q16539 [T106M]; test: Inhibition of recombinant human full length SAPK2a T106M mutant assessed as residual activity at 10 uM using myelin basic protein as substrate incubated for 40 mins in presence of [gamma33P]ATP by scintillation counting based radiometry assay relative to control
Mitogen-activated protein kinase 14 (Homo sapiens), Q16539 [T106M], sequence (Q16539 whole entry T106M): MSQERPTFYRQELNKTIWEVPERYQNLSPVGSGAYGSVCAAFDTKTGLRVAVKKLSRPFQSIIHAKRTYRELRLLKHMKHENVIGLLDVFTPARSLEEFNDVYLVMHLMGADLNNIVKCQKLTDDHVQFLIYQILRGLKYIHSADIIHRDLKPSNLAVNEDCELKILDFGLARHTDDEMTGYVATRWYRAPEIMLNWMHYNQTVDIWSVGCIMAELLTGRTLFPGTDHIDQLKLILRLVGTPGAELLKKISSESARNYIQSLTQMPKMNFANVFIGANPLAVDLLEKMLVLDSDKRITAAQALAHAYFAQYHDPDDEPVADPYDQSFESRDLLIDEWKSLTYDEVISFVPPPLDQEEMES

Homo sapiens [21] = species: Homo sapiens; test: Inhibition of recombinant human full length PI3K p110/p65 assessed as residual activity at 10 uM using phosphatidylinositol-4, 5-bisphosphate as substrate incubated for 40 mins in presence of [gamma33P]ATP by scintillation counting based radiometry assay relative to control

For `C[C@@H](c1ccccc1)n1nnc2cnc3ccc(-c4cnc5[nH]ccc5c4)cc3c21`, the Activity [1] was “Active”, the Activity [2] was 3% and the Activity [3] was 22%. For the same compound, the Activity [4] was 43%, the Activity [5] was 91% and the Activity [6] was 41%. The Activity [7] was 52%, the Activity [8] was 64% and the Activity [9] was 64%. For the same compound, the Activity [10] was 3%, the Activity [11] was 92% and the Activity [12] was 105%. For the same compound, the Activity [13] was 72%, the Activity [14] was 86% and the Activity [15] was 80%. The Activity [16] was 83%, the Activity [17] was 81% and the Activity (Homo sapiens [18]) was 82%. The Activity [19] was 89%, the Activity [20] was 97% and the Activity (Homo sapiens [21]) was 3%.
